Source: ChEMBL document CHEMBL1144782, “Isoindolo[2,1-a]quinoxaline derivatives, novel potent antitumor agents with dual inhibition of tubulin polymerization and topoisomerase I” (2008)

How the values were obtained:
Type in all cases: functional
OVCAR-5 = experiment: Antitumor activity against human OVCAR5 cells
Summary of the method: (§1)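 Run by the NCI in its in vitro disease-oriented screen of about 60 human tumour cell lines. For each line it reports pGI50 (50% net growth inhibition), pTGI (total growth inhibition) and pLC50 (50% net cell death), each as –log molar concentration. Where an effect was not reached within the tested range, the highest tested concentration was used.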

IGROV-1 = experiment: Antitumor activity against human IGROV1 cells; summary of the method: as §1
SF-539 = experiment: Antitumor activity against human SF539 cells; summary of the method: as §1
HT-29 = experiment: Antitumor activity against human HT29 cells; summary of the method: as §1
OVCAR-4 = experiment: Antitumor activity against human OVCAR4 cells; summary of the method: as §1
CCRF-CEM [1] = experiment: Antitumor activity against human CCRF-CEM cells; summary of the method: as §1
[2] = Antitumor activity against human NCI-H322 cells; summary of the method: as §1
CCRF-CEM [3] = experiment: Growth inhibition of human vinblastine-resistant CEM cells after 72 hrs by MTT assay
Summary of the method: (§2)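 Growth inhibition by MTT after 72 h incubation. Resistant sublines: LoVoDoxo and MCF-7 MDR were kept in 0.1 µg/mL doxorubicin; CEMVbl-100 was selected against vinblastine. GI50 given as mean ± SEM of three independent experiments. Resistance index is resistant-line GI50 over parental GI50.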

MOLT-4 = experiment: Antitumor activity against human MOLT4 cells; summary of the method: as §1
NCI-H460 [4] = experiment: Antitumor activity against human NCI-H460 cells; summary of the method: as §1
SF-268 [5] = experiment: Antitumor activity against human SF268 cells; summary of the method: as §1
PC-3 = experiment: Antitumor activity against human PC3 cells; summary of the method: as §1
OVCAR-3 = experiment: Antitumor activity against human OVCAR-3 cells; summary of the method: as §1
COLO 205 = experiment: Antitumor activity against human COLO205 cells; summary of the method: as §1
SK-MEL-28 = experiment: Antitumor activity against human SKMEL28 cells; summary of the method: as §1
TK-10 = experiment: Antitumor activity against human TK10 cells
Summary of the method: (§3)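 NCI 60-cell-line screen. Parameters were GI50 (50% net growth inhibition), TGI and LC50, each reported as –log molar concentration. Where an effect was not reached within the tested range, the highest tested concentration was used in the calculation.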

EKVX = experiment: Antitumor activity against human EKVX cells; summary of the method: as §1
SNB-19 = experiment: Antitumor activity against human SNB19 cells; summary of the method: as §1
UACC-257 = experiment: Antitumor activity against human UACC257 cells; summary of the method: as §3
MCF7 [6] = experiment: Growth inhibition of human MCF7 cells after 72 hrs by MTT assay; details: MCF7, 72 h; summary of the method: as §2
HCT-15 = experiment: Antitumor activity against human HCT15 cells; summary of the method: as §1
HCC 2998 = experiment: Antitumor activity against human HCC2998 cells; summary of the method: as §1
[7] = Antitumor activity against human […] cells; summary of the method: as §1
HCT-116 = experiment: Antitumor activity against human HCT116 cells; summary of the method: as §1
NCI-H226 = experiment: Antitumor activity against human NCI-H226 cells; summary of the method: as §1
SW-620 = experiment: Antitumor activity against human SW620 cells; summary of the method: as §3
A498 = experiment: Antitumor activity against human A498 cells; summary of the method: as §1
SNB-75 = experiment: Antitumor activity against human SNB75 cells; details: Homo sapiens, SNB-75; summary of the method: as §1
NCI/ADR-RES = experiment: Antitumor activity against human NCI/ADR-RES cells; summary of the method: as §1
NCI-H460 [8] = experiment: Cell viability against human NCI-H460 cells at 10 uM
HOP-62 = experiment: Antitumor activity against human HOP62 cells; summary of the method: as §1
CCRF-CEM [9] = experiment: Resistance index, Ratio of GI50 for human vinblastine-resistant CEM cells to GI50 for human CEM cells
OVCAR-8 = experiment: Antitumor activity against human OVCAR8 cells; summary of the method: as §1
MCF7 [10] = experiment: Cell viability against human MCF7 cells at 10 uM
T47D = experiment: Antitumor activity against human T47D cells; summary of the method: as §3
U-251 = experiment: Antitumor activity against human U251 cells; summary of the method: as §3
SF-268 [11] = experiment: Cell viability against human SF268 cells at 10 uM
SK-MEL-2 = experiment: Antitumor activity against human SKMEL2 cells; summary of the method: as §1
MDA-MB-435 = experiment: Antitumor activity against human MDA-MB-435 cells; summary of the method: as §1
A549 = experiment: Antitumor activity against human A549 cells; summary of the method: as §1
MCF7 [12] = experiment: Growth inhibition of human multidrug-resistant MCF7 cells after 72 hrs by MTT assay; details: MCF7, 72 h; summary of the method: as §2
[13] = read-out: Log LC50 (the source's name) (converted)

Molecule `Cc1cc2[nH]c(=O)c3c4ccccc4cn3c2cc1C` has a GI50 (OVCAR-5) of 13.8 µM, an LC50 (50% net cell death) (OVCAR-5) of 55 µM and a TGI (OVCAR-5; read-out: pTGI (converted)) of 27.5 µM. For the same molecule, the GI50 (IGROV-1) was 12.3 µM, the CC50 (IGROV-1; [13]) was 57.5 µM and the TGI (IGROV-1; read-out: pTGI (converted)) was 26.9 µM. The GI50 (SF-539) was 11.2 µM, the LC50 (50% net cell kill) (SF-539) was 64.6 µM and the TGI (SF-539; read-out: pTGI (converted)) was 26.9 µM. It also gave a GI50 (HT-29) of 6.03 µM, an LC50 (HT-29) greater than 100 µM and a TGI (HT-29; read-out: pTGI (converted)) greater than 100 µM. It also gave a GI50 (OVCAR-4) of 13.5 µM, an LC50 (50% net cell kill) (OVCAR-4) of 56.2 µM and a TGI (OVCAR-4; read-out: pTGI (converted)) of 27.5 µM. The GI50 (CCRF-CEM [1]) was 10 µM, the LC50 (CCRF-CEM [1]) was 97.7 µM and the TGI (CCRF-CEM [1]; read-out: pTGI (converted)) was 30.9 µM. For the same molecule, the GI50 [2] was 16.6 µM, the LC50 (50% net cell death) [2] was 55 µM and the TGI ([2]; read-out: pTGI (converted)) was 30.2 µM. It also gave a GI50 (CCRF-CEM [3]) of 15.1 µM, a GI50 (MOLT-4) of 5.62 µM and an LC50 (MOLT-4) of 70.8 µM. The TGI (MOLT-4; read-out: pTGI (converted)) was 19.5 µM, the GI50 (NCI-H460 [4]) was 4.47 µM and the CC50 (NCI-H460 [4]; [13]) was 63.1 µM. For the same molecule, the TGI (NCI-H460 [4]; read-out: pTGI (converted)) was 20.4 µM, the GI50 (SF-268 [5]) was 15.5 µM and the CC50 (SF-268 [5]; [13]) was 69.2 µM. The TGI (SF-268 [5]; read-out: pTGI (converted)) was 32.4 µM, the GI50 (PC-3) was 12 µM and the LC50 (50% net cell death) (PC-3) was 53.7 µM. It also gave a TGI (PC-3; read-out: pTGI (converted)) of 25.7 µM, a GI50 (OVCAR-3) of 13.8 µM and an LC50 (50% net cell death) (OVCAR-3) of 57.5 µM. It also gave a TGI (OVCAR-3; read-out: pTGI (converted)) of 28.2 µM, a GI50 (COLO 205) of 15.1 µM and an LC50 (COLO 205) greater than 100 µM. The TGI (COLO 205; read-out: pTGI (converted)) was greater than 100 µM, the GI50 (SK-MEL-28) was 14.8 µM and the CC50 (SK-MEL-28; [13]) was 83.2 µM. The TGI (SK-MEL-28; read-out: pTGI (converted)) was 35.5 µM, the GI50 (TK-10) was 20 µM and the CC50 (TK-10; [13]) was 58.9 µM. For the same molecule, the TGI (TK-10; read-out: pTGI (converted)) was 33.9 µM, the GI50 (EKVX) was 13.5 µM and the LC50 (50% net cell kill) (EKVX) was 75.9 µM. The TGI (EKVX; read-out: pTGI (converted)) was 31.6 µM, the GI50 (SNB-19) was 16.2 µM and the CC50 (SNB-19; [13]) was 83.2 µM. For the same molecule, the TGI (SNB-19; read-out: pTGI (converted)) was 36.3 µM, the GI50 (UACC-257) was 20.4 µM and the LC50 (UACC-257) was 63.1 µM. The TGI (UACC-257; read-out: pTGI (converted)) was 35.5 µM, the GI50 (MCF7 [6]) was 5.1 µM and the GI50 (HCT-15) was 6.17 µM. It also gave a CC50 (HCT-15; [13]) of 61.7 µM, a TGI (HCT-15; read-out: pTGI (converted)) of 21.9 µM and a GI50 (HCC 2998) of 4.07 µM. For the same molecule, the LC50 (HCC 2998) was 50.1 µM, the TGI (HCC 2998; read-out: pTGI (converted)) was 16.6 µM and the GI50 [7] was 8.32 µM. The LC50 [7] was 60.3 µM, the TGI ([7]; read-out: pTGI (converted)) was 23.4 µM and the GI50 (HCT-116) was 1.58 µM. The LC50 (HCT-116) was 6.17 µM, the TGI (HCT-116; read-out: pTGI (converted)) was 3.09 µM and the GI50 (NCI-H226) was 15.1 µM. It also gave an LC50 (50% net cell kill) (NCI-H226) of 89.1 µM, a TGI (NCI-H226; read-out: pTGI (converted)) of 36.3 µM and a GI50 (SW-620) of 3.8 µM. The CC50 (SW-620; [13]) was greater than 100 µM, the TGI (SW-620; read-out: pTGI (converted)) was 33.1 µM and the GI50 (A498) was 21.4 µM. It also gave a CC50 (A498; [13]) of 72.4 µM, a TGI (A498; read-out: pTGI (converted)) of 39.8 µM and a GI50 (SNB-75) of 15.5 µM. For the same molecule, the LC50 (SNB-75) was 58.9 µM, the TGI (SNB-75; read-out: pTGI (converted)) was 30.2 µM and the GI50 (NCI/ADR-RES) was 13.5 µM. The LC50 (NCI/ADR-RES) was 74.1 µM, the TGI (NCI/ADR-RES; read-out: pTGI (converted)) was 31.6 µM and the Activity (NCI-H460 [8]) was 0%. It also gave a GI50 (HOP-62) of 2.69 µM, an LC50 (50% net cell death) (HOP-62) of 28.8 µM and a TGI (HOP-62; read-out: pTGI (converted)) of 8.13 µM. The RatioGI50 (CCRF-CEM [9]) was 0.97, the GI50 (OVCAR-8) was 7.08 µM and the LC50 (50% net cell death) (OVCAR-8) was 81.3 µM. The TGI (OVCAR-8; read-out: pTGI (converted)) was 25.7 µM, the Activity (MCF7 [10]) was 0% and the GI50 (T47D) was 15.5 µM. For the same molecule, the LC50 (T47D) was greater than 100 µM, the TGI (T47D; read-out: pTGI (converted)) was 50.1 µM and the GI50 (U-251) was 4.07 µM. It also gave a CC50 (U-251; [13]) of 47.9 µM, a TGI (U-251; read-out: pTGI (converted)) of 14.1 µM and an Activity (SF-268 [11]) of 0%. The GI50 (SK-MEL-2) was 18.2 µM, the LC50 (SK-MEL-2) was 66.1 µM and the TGI (SK-MEL-2; read-out: pTGI (converted)) was 34.7 µM. For the same molecule, the GI50 (MDA-MB-435) was 6.03 µM, the LC50 (50% net cell death) (MDA-MB-435) was 50.1 µM and the TGI (MDA-MB-435; read-out: pTGI (converted)) was 20 µM. The GI50 (A549) was 14.8 µM, the CC50 (A549; [13]) was 95.5 µM and the TGI (A549; read-out: pTGI (converted)) was 38 µM. It also gave a GI50 (MCF7 [12]) of 9.2 µM.
